What was measured:
[1] = molecular target: T1, 3-hydroxy-3-methylglutaryl-coenzyme A reductase (Mus musculus) (UniProt Q01237); experiment: In Vivo effect for the hypolipidemic activity on HMG-CoA reductase in CF1 mice after 16 days of oral administration at a dose of 10 mg/kg; format: organism-based; parameters: dose 10 mg/kg
T1 sequence (whole entry): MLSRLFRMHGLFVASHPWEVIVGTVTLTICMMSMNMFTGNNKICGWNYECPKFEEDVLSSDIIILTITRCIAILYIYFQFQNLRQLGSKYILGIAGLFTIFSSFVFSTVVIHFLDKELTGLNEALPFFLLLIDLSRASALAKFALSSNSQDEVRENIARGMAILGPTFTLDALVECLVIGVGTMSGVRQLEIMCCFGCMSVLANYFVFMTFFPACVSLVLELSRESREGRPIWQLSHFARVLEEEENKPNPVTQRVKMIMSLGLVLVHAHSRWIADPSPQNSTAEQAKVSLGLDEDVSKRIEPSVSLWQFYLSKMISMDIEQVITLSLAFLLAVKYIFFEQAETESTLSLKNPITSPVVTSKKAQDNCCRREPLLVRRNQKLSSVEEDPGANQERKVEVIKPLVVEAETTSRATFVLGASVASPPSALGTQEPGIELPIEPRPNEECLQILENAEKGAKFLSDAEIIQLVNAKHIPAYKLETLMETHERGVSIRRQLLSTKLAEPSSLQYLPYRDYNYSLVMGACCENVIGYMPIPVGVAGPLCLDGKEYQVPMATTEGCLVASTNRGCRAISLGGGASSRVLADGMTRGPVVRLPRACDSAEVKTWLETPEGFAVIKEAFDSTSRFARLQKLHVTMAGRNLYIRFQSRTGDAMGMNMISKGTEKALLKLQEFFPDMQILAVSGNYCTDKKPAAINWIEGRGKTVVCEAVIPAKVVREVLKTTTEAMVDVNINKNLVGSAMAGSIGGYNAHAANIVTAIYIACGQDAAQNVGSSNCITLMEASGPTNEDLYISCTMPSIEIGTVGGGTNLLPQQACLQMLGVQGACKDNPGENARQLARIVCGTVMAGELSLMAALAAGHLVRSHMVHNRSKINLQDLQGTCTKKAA
Summary of the method: (§1)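 CF1 male mice are dosed orally at 10–60 mg/kg per day for 16 days, with 1% CMC as the control vehicle. Liver is homogenized at 10% in 0.25 M sucrose + 0.001 M EDTA, pH 7.2. Enzymes are assayed by literature methods, with Lowry protein. Activity is given as % of control (X ± SD, N = 6), with p from Student's t test.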

Mus musculus [2] = experiment: Compound was evaluated for the hypolipidemic activity in CF1 male mice at a dose of 40 mg/kg orally for Serum triglyceride at 16th day; format: functional; settings: route oral
Summary of the method: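 CF1 male mice received the agent orally in 1% CMC at 10–60 mg/kg per day. Tail-vein blood was taken on days 9 and 16. Serum cholesterol was measured by modified Liebermann–Burchard on duplicate 25-µL samples, and serum triglyceride on day 16 in duplicate 50-µL samples. Values are % of vehicle control, mean ± SD, N = 6; Student's t test.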

[3] = molecular target: Cholesterol 7-alpha-hydroxylase (Cytochrome P450 7A1) (Mus musculus, UniProt Q64505); experiment: In vivo effect on Cholesterol 7-alpha-hydroxylase activity in CF1 mice after 16 days at 40 mg/kg oral dose; format: functional, organism-based; parameters: dose 40 mg/kg, route oral; settings: read-out: Control; summary of the method: as §1
Mus musculus [4] = experiment: Compound was evaluated for the hypolipidemic activity in CF1 male mice at a dose of 60 mg/kg orally for Serum triglyceride at 16th day; format: functional; settings: route oral
Summary of the method: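 CF1 male mice dosed orally at 10–60 mg/kg per day, with 1% CMC as the vehicle control; N = 6 per group. Serum cholesterol was read on days 9 and 16 and serum triglyceride on day 16. Liver lipids were extracted on day 16 and assayed for cholesterol, triglyceride, neutral lipid, phospholipid and protein. Values are given as % of control ± SD.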

Mus musculus [5] = experiment: In Vivo effect for the hypolipidemic activity on phosphatidate phosphohydrolase in CF1 mice after 16 days administered orally at a dose of 60 mg/kg; format: organism-based; parameters: dose 60 mg/kg; summary of the method: as §1
Rattus norvegicus [6] = experiment: Compound was evaluated for the hypolipidemic activity at 20 mg/kg per day orally for 14 days on triglycerides content in rat LDL; format: functional; settings: route oral
Summary of the method: (§2)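 Male Sprague–Dawley rats (~300 g) were dosed orally each day. Blood was drawn from the abdominal vein. Lipoprotein fractions (chylomicron, VLDL, LDL, HDL) were separated by the Hatch–Lees and Havel methods. Each fraction was assayed for cholesterol, triglyceride (enzymatic kit), neutral lipids, phospholipids and Lowry protein. Values are % of 1% CMC vehicle control, N = 6.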

Rattus norvegicus [7] = experiment: Compound was evaluated for the hypolipidemic activity at 20 mg/kg per day orally for 14 days on protein content in rat VLDL; format: functional; settings: route oral; summary of the method: as §2
Mus musculus [8] = species: Mus musculus; experiment: In Vitro evaluation for the CF1 liver enzyme activity on Hepatic lipoprotein lipase at concentration 50 uM; format: functional
Summary of the method: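 Mouse liver enzymes assayed in vitro on 10% homogenates of CF1 male mouse liver, with test drug added at 50–200 μM. Each enzyme follows a published procedure. Protein is measured by Lowry. Activity is given as % of untreated control (X ± SD, N = 6).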

Rattus norvegicus [9] = experiment: Compound was evaluated for the hypolipidemic activity at 20 mg/kg per day orally for 14 days on cholesterol content in rat HDL; format: functional; settings: route oral; summary of the method: as §2

Sequence of Cholesterol 7-alpha-hydroxylase (Cytochrome P450 7A1) (Q64505 whole entry): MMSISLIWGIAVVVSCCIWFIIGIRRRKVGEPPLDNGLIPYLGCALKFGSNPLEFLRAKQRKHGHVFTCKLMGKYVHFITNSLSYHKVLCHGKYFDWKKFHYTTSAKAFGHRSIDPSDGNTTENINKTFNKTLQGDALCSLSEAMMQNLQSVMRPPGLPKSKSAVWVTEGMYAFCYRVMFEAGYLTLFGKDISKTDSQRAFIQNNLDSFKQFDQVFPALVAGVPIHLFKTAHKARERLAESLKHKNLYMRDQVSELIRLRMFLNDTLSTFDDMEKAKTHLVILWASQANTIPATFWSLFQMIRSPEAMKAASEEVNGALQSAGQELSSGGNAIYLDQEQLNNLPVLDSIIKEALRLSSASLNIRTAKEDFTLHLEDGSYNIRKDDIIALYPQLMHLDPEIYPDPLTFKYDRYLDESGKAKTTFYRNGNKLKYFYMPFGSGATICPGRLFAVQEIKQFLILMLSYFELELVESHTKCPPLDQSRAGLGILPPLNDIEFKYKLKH

Control [1]: 116%
activity at 384 h [3]: 55%
SMILES: COc1ccc(C2C(=O)c3ccccc3C2=O)cc1 [ANISINDIONE]
Control (Mus musculus [2]): 73%
Control (Mus musculus [4]): 67%
Control (Mus musculus [5]): 100%
Control (Rattus norvegicus [6]): 40%
Control (Rattus norvegicus [7]): 106%
Control (Mus musculus [8]): 86%
Control (Rattus norvegicus [9]): 216%

Reference: ChEMBL document CHEMBL1123129, “Hypolipidemic activity of indan-1,3-dione derivatives in rodents” (J Med Chem, 1985)
